DENV2 CPE rescue = inhibitors of DENV2 cytopathic effect. DENV2-infected cells, cytopathic effect rescue, plate reader. CPE inhibition, % at 9.99 µM. 350,000 compounds, 1.7% hits. AID 651640; in the data active means CPE inhibition above about 20%, passing the limit was not always enough; inconclusive means no clear call, values can overlap the other calls; tested in BHK-21 cells
FN deposit inh = fibronectin deposition inhibition. AH1F fibroblasts, Alexa488-fibronectin deposition fluorescence, overnight. inhibition, % at 12.6 µM. 350,000 compounds, 0.086% hits. AID 743247;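 active means mean inhibition across replicates of 30% or more, regardless of how many single replicates reach that level; inconclusive means mean under 30% yet at least half of replicates reach 30%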
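Material: AH1F fibroblast monolayer depositing Alexa488-labelled fibronectin into matrix / Amount: 10000 AH1F cells per well / Signal: fluorescence 485/525 nm / Medium: DMEM, 2% serum / Compound: single dose, pinned / Incubation: 1 h cell adhesion before compound, then overnight fibronectin incubation / Reagent: Alexa488-FN, 24 nM final / Read-out: inhibition of fibronectin deposition signal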
Env fusion inh = HIV envelope-mediated fusion inhibition. HeLa-JRFL Env/CEM21 cell fusion, luciferase. inhibition, % at 12.3 µM. 360,000 compounds, 1.1% hits. AID 651610;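 active means mean replicate inhibition score of at least 50 and every replicate individually at or above 50; inconclusive means only one of the two criteria met; inactive means mean below 50 and not all replicates reaching 50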
Ecoli rRNA inh = inhibits bacterial ribosomal RNA function over humanized ribosomes; AID 720706; 350,000 compounds, 1.6% hits; E. coli WT GFP vs humanized-ribosome RFP mutants, fluorescence, 24 h; hits give low values; DMSO median 0, no signal -100; GFP signal change (wild-type ribosome), % (test concentration not listed);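 active means significant combined selectivity score with lowered wild-type GFP, culture density cut under 30%, mutant RFP and density less affected; inactive means any of these conditions unmet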
PglD DTNB = PglD (C. jejuni) enzyme inhibition; purified PglD enzyme, DTNB colorimetric CoA detection; inhibition, % at 12.5 µM; 360,000 compounds, 0.098% hits; AID 602405; in the data active means inhibition above about 16%, passing the limit was not always enough; inconclusive means no clear call, values can overlap the other calls
PGC1a acetyl inh = lowers PGC1a acetylation signal in U2OS cells; inhibition, % at 15.6 µM; 350,000 compounds, 0.17% hits; AlphaScreen anti-acetyl-lysine; with virally co-expressed GCN5 acetyltransferase;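 active means every replicate shows inhibition of at least 40%; inconclusive means mean inhibition at least 40% but some replicate below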
Each line names hits and unclear results; the compound was inactive in the other large screens; ! = repeats disagree; [ ] = remark or other dose. Shown are actives, neighbours in structure and some others; about 3.5% of the full set was active somewhere.

CCC(CC)C(=O)NCCc1cc2ccc(C)cc2[nH]c1=O	Ecoli rRNA inh -14
O=C(Nc1nnc(-c2ccccn2)o1)c1cccc(Cl)c1	Ecoli rRNA inh -54 (no result: PglD DTNB)
COc1cccc(-c2nc3nc(C)cc(C)n3c2NC2CCCC2)c1	DENV2 CPE rescue 30 (no result: PglD DTNB, PGC1a acetyl inh)
COc1ccc2c3c(n(C)c2c1)[C@H](CO)N(C(=O)NC(C)C)CC31CN(CC2CCOCC2)C1	none (no result: FN deposit inh, Env fusion inh, PglD DTNB)
O=C(NC[C@@H]1CC[C@H]2[C@H](CN2Cc2cc(-c3ccccc3)on2)O1)c1ccc2c(c1)OCO2	Env fusion inh 58[16.7 µM] (no result: FN deposit inh, Ecoli rRNA inh, PglD DTNB)
COC(=O)[C@]1(CCS(=O)(=O)c2ccccc2)N=C(c2ccc(OCCCO)cc2)O[C@@H]1c1ccccc1CN=[N+]=[N-]	none (no result: FN deposit inh, Ecoli rRNA inh)
C[C@@H]1CCCCO[C@H](CN(C)C(=O)CCCN(C)C)[C@@H](C)CN([C@@H](C)CO)C(=O)c2cc(NC(=O)Nc3ccc4c(c3)OCO4)ccc2O1	DENV2 CPE rescue 47.4
CC(=O)N1CC(C)Sc2ccc(S(=O)(=O)NCCc3ccc(C)cc3)cc21 (stereo not given)	none
Cn1nc(C(F)(F)F)c(-c2cccc(C(F)(F)F)c2)c1NC(=O)CSCC(=O)O	none (no result: PglD DTNB, PGC1a acetyl inh)
C[C@H]1CCCCO[C@@H](CN(C)C)[C@@H](C)CN([C@@H](C)CO)C(=O)c2cc(NS(=O)(=O)c3ccc(F)cc3)ccc2O1	none
CC(=O)c1ccc(NS(=O)(=O)c2ccc3ccccc3c2)cc1	none (no result: DENV2 CPE rescue, FN deposit inh, Env fusion inh, Ecoli rRNA inh)
C=CCN1C(=O)[C@@]2(O[C@@H](CCO)[C@H]([Si](C)(C)c3ccc(OC)cc3)[C@H]2C)c2ccccc21	none (no result: FN deposit inh, Ecoli rRNA inh, PglD DTNB)
Cc1ccc(S(=O)(=O)N(C)C[C@@H]2Oc3ncc(Br)cc3C(=O)N([C@@H](C)CO)C[C@@H]2C)cc1	Env fusion inh 57.9[16.7 µM] (no result: FN deposit inh)
CCC(=O)Nc1ccc2c(c1)OC[C@@H](C)N(Cc1cccnc1)C[C@@H](C)[C@H](OC)CN(C)C2=O	none (no result: Env fusion inh)
CO[C@H]1CN(C)C(=O)c2ccc(NS(=O)(=O)c3ccc(C)cc3)cc2OC[C@H](C)N(Cc2nccs2)C[C@@H]1C	none (no result: PglD DTNB)
Cc1cccc(NC(=O)c2nc[nH]c2C(=O)NCCCCNC(=O)c2[nH]cnc2C(=O)Nc2cccc(C)c2)c1	Env fusion inh 70 (no result: PGC1a acetyl inh)
O=C(N[C@H](C(=O)N1CCC[C@H]1C(=O)NCCc1ccccc1Cl)C1CCCCC1)c1ccccc1	none (no result: PglD DTNB, PGC1a acetyl inh)
NC(=O)CC(NC(=O)c1ccccc1)c1ccc(NCCc2cccc(F)c2)c([N+](=O)[O-])c1 (stereo not given)	DENV2 CPE rescue 39 (no result: PGC1a acetyl inh)
CN(C(=O)c1ccc(S(=O)(=O)c2cccc(Cl)c2)c([N+](=O)[O-])c1)C1CCCCC1	Env fusion inh 59 (no result: DENV2 CPE rescue, Ecoli rRNA inh)
COc1cccc(-c2ccc(SCC(=O)c3ccccc3)nn2)c1	Ecoli rRNA inh -27 (no result: PglD DTNB)
Cn1cccc1-c1cc(C(=O)N/N=C/c2ccc([N+](=O)[O-])cc2)[nH]n1	none (no result: PGC1a acetyl inh)
Cc1ccccc1S(=O)(=O)NCC[C@H]1CC[C@@H](NC(=O)C2CCCC2)[C@H](CO)O1	none
CCOC(=O)c1ccc(N2C(=O)Cc3ccccc3C2=O)cc1	none (no result: PGC1a acetyl inh)
CNC[C@@H]1Oc2cc(C#CC(C)(C)O)ccc2S(=O)(=O)N([C@@H](C)CO)C[C@@H]1C	none (no result: FN deposit inh)
O=C1CCCc2[nH]c3cccc(/C(=C/c4ccccc4)c4ccccc4)c3c21	Env fusion inh 70
COc1ccc(NC(=O)N(C)C[C@@H]2OCc3ccccc3-c3ccccc3C(=O)N([C@@H](C)CO)C[C@@H]2C)cc1	DENV2 CPE rescue inconclusive (no result: Env fusion inh)
O=S(=O)(NCc1c(Cl)cccc1Oc1ccccc1)c1ccccc1	DENV2 CPE rescue 32
Cc1ccc(/C=C/C(=O)c2ccc(O)cc2)cc1	Ecoli rRNA inh -27 (no result: DENV2 CPE rescue, PglD DTNB)
O=C(Cc1ccccn1)N1CC(=O)N2[C@H](CO)[C@@H](c3ccc(C#CC4CCCCC4)cc3)[C@@H]2C1	DENV2 CPE rescue 26 (no result: Env fusion inh, PglD DTNB)
COC(=O)c1c(-c2cc(OC)cc(OC)c2)sc2ccc(OC)cc12	none
Cc1cc(Nc2ccc(Cl)cc2)nc(NCc2ccccc2)n1	Env fusion inh 71 (no result: DENV2 CPE rescue, Ecoli rRNA inh)
C[C@H](CO)N1C[C@H](C)[C@H](CN(C)C(=O)Nc2ccc3c(c2)OCO3)Oc2cc(C3=CCCC3)ccc2S1(=O)=O	none
O=C(Cc1ccccc1)N1C[C@H]2[C@@H](c3ccccc31)[C@@H](CO)N2C(=O)c1ccc(F)cc1	none (no result: FN deposit inh, Env fusion inh)
Cc1cccc(NC(=O)c2nc[nH]c2C(=O)NCCCCCCNC(=O)c2[nH]cnc2C(=O)Nc2cccc(C)c2)c1	none
N#Cc1c(N2CCCC(O)C2)nc(N)c2c(N)nc3c(c12)CC(=O)N3C12CC3CC(CC(C3)C1)C2 (stereo not given)	none (no result: DENV2 CPE rescue, Ecoli rRNA inh)
COc1cc(/C=C/C(=O)OCC(=O)N2CCCc3ccccc32)ccc1OCC#N	Ecoli rRNA inh -24
COc1ccccc1-c1ccc2c(c1)C(C)(Cc1ccccc1C#N)C(=O)N2 (stereo not given)	Env fusion inh 63 (no result: PGC1a acetyl inh)
C[C@H](O)C#Cc1ccc2c(c1)O[C@@H](CN(C)Cc1ccccc1)[C@@H](C)CN([C@H](C)CO)S2(=O)=O	none
O=[N+]([O-])c1cccc(C=Nc2cc3c(cc2Br)OCCO3)c1	DENV2 CPE rescue 44 (no result: PglD DTNB, PGC1a acetyl inh)
Cc1ccc2nc(-c3ccccc3)c(Cc3ccsc3)n2c1	none (no result: PglD DTNB, PGC1a acetyl inh)
COc1ccc(-c2onc(C)c2-c2ccc(C(=O)OC(C)C)o2)c(O)c1	PGC1a acetyl inh 74 (no result: DENV2 CPE rescue, Env fusion inh, Ecoli rRNA inh)
Cc1noc(C)c1S(=O)(=O)Nc1ccc2c(c1)CC(=O)N([C@@H](C)CO)C[C@@H](C)[C@@H](CN(C)C(=O)Nc1ccc3c(c1)OCO3)O2	none (no result: FN deposit inh)
CC(C)(C)C1CCc2c(sc(NC(=O)CSc3ncn[nH]3)c2C#N)C1 (stereo not given)	none (no result: DENV2 CPE rescue, Ecoli rRNA inh, PGC1a acetyl inh)
CC(C)(C)[S@](=O)N1Cc2cc(C(=O)N3CCc4ccccc4C3)nc(-c3cccc(-c4cccnc4)c3)c2[C@@H]1CCO	none
C/C=C/c1ccc([C@H]2[C@@H](CO)N(C(C)=O)[C@@H]2CN(CCC)C(=O)C2CC2)cc1	none (no result: FN deposit inh, Env fusion inh, PglD DTNB)
COc1cccc(S(=O)(=O)Nc2ccc(C(=O)Nc3ccncc3)cc2)c1	none (no result: DENV2 CPE rescue, Ecoli rRNA inh, PglD DTNB, PGC1a acetyl inh)
CCC(C)C(CO)NCCCn1cnc(C(=O)Nc2ccc(C)c(C)c2)n1 (stereo not given)	DENV2 CPE rescue 59
CNC(=O)C[C@@H]1CC[C@H]2[C@@H](COc3ccc(NC(=O)c4ccc(OC)cc4)cc3C(=O)N2C)O1	DENV2 CPE rescue 64
